Series [1] in a line: Selectivity index, ratio of CC50 for human HepG2 cells to IC50 for GFP-expressing Plasmodium berghei sporozoites. The series is classed as toxicity. The settings on record: read-out: Ratio CC50/IC50. The gist of the method: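 Selectivity index = CC50 (matching cell) / IC50 (matching parasite). Cell–parasite pairs: HepG2-CD81 with P. yoelii, HepG2 with P. berghei, human hepatocytes with P. falciparum.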

Series [2] has as its system Plasmodium falciparum. Nature of the series: Antiplasmodial activity against GFP-harboring Plasmodium falciparum sporozoites infected in human primary hepatocytes assessed as reduction in parasite growth treated every 24 hrs by DAPI staining-based fluorescence microscopic analysis. The series is classed as functional, organism-based. In a few lines: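 Collagen-coated wells seeded with HepG2 (P. berghei), HepG2-CD81 (P. yoelii) or primary human hepatocytes (P. falciparum). Sporozoites added: 5×10^3 to 1×10^4 per well to the cell lines, 2.5×10^4 per well to hepatocytes. Compounds given at infection: top 10 µg/mL plus seven serial dilutions, renewed at 3 h and then every 24 h. Cultures grown 40 h (cell lines) or 8 days (hepatocytes) at 37°C. Methanol-fixed, HSP70 immunolabelled, DAPI counterstained. IC50 from logistic regression; triplicate.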

The test system of series [3] is Mus musculus. The series is described as follows: Acute toxicity in BALB/c mouse assessed as mouse survival at 300 mg/kg, po administered as single dose measured every day for 14 days. The series is classed as organism-based. The settings on record: in vivo, 336 h. In a few lines: (§1)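 Female BALB/c mice, 6-8 weeks old, 20-23 g, in groups of three. Single oral dose of 300 or 500 mg/kg; vehicle DMSO 100% given to controls. Mice watched for signs of toxicity for 4 h after dosing. Physical appearance, injury, pain and illness recorded daily for 14 days. Euthanasia in a CO2 chamber on day 14 or earlier if suffering.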

The subject of series [4] is Mus musculus. Nature of the series: Acute toxicity in BALB/c mouse assessed as necrosis of liver at 500 mg/kg, po administered as single dose measured at day 14 by haematoxylin and eosin staining based microscopic analysis. The series is classed as organism-based. The settings on record: in vivo. The gist of the method:
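Female BALB/c mice, groups of three, single oral dose; vehicle DMSO 100% for controls. Mice euthanised with CO2 on day 14, or earlier if suffering. Gross necropsy performed. Spleen, liver and kidney fixed in formaldehyde 37%, stained with haematoxylin and eosin and examined by light microscopy.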

Series [5] relates to Plasmodium falciparum. Nature of the series: Antiplasmodial activity against chloroquine-sensitive Plasmodium falciparum 3D7 infected in human red blood cells assessed as reduction in parasite growth after 48 hrs by Hoechst 33342 staining based flow cytometric analysis. The series is classed as functional, organism-based. The settings on record: 3D7, 48 h. In a few lines:
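Ring-stage cultures (>80% rings) at 1% parasitaemia in A+ human erythrocytes, 2% haematocrit. Medium RPMI 1640 with 10% A+ serum, 37°C, 5% CO2/5% O2. Compounds in DMSO at 1.56–100 µg/mL final, DMSO ≤1%. After 48 h, cells stained with Hoechst 33342 and 1×10^4 counted by flow cytometry. IC50 from logistic dose-response regression; three independent experiments in triplicate.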
For orientation: Flow cytometry measures light scatter and fluorescence of single cells or particles in a stream.

For series [6], the system named is Plasmodium yoelii. The series is described as follows: Antiplasmodial activity against Plasmodium yoelii 17XNL sporozoites infected in BALB/c mouse assessed as decrease in peripheral blood parasite levels at 100 mg/kg, po measured at day 5 by […]. The series is classed as functional, organism-based. In a few lines: (§2)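 BALB/c mice (6-8 weeks, 20-23 g), n=4 per hybrid group and n=5 per control. Dosed orally at 100 mg/kg (100 µL) on days -1, 0, +1 and +2. Vehicle was DMSO 100%; primaquine diphosphate given at 30 mg/kg daily. On day 0, 5 x 10^3 cryopreserved P. yoelii 17XNL sporozoites injected i.v. Parasitaemia read by Giemsa smear and SYBR Green flow cytometry. Groups compared by Kruskal-Wallis test.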

Series [7] can be described thus: Selectivity index, ratio of CC50 for human HepG2 cells to IC50 for multidrug-resistant Plasmodium falciparum […]. Conditions: read-out: Ratio CC50/IC50. The series is classed as toxicity. In a few lines:
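Selectivity index = HepG2 CC50 / FCR-3 IC50. CC50 from MTT assay after 48 h exposure, A550. IC50 from 48 h Hoechst 33342 flow-cytometry assay.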

Series [8] has as its system Mus musculus. Nature of the series: Acute toxicity in BALB/c mouse assessed as effect on creatinine level at 300 to 500 mg/kg, po administered as single dose measured at day 14. The series is classed as organism-based. The settings on record: in vivo.
Series [9] has as its system Mus musculus. The series is described as follows: Acute toxicity in BALB/c mouse assessed as effect on body weight at 300 mg/kg, po administered as single dose measured every day for 14 days. The series is classed as organism-based. Conditions: in vivo, 336 h. In a few lines:
as §1

Series [10] can be described thus: Genotoxicity in Salmonella typhimurium TA1535 harboring pSK1002 assessed as umu gene induction at 0.001 to 0.063 mg/ml after 4 hrs in absence of Sprague-Dawley rat liver S9 fraction by beta-galactosidase reporter gene assay relative to control. Conditions: salmonella enterica subsp. enterica serovar typhimurium; read-out: FC. The series is classed as toxicity, organism-based. In a few lines: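 SOS/umu test, 4 h at 37°C, with S9 mix or PBS. Positive controls 4-NQO (2.5 µg/mL final, no S9) and 2-AA (0.0125 mg/mL final, with S9). Aliquots incubated with ONPG 0.9 mg/mL in B-buffer for 30 min at 28°C, then stopped with 1 M Na2CO3. Activity calculated as A420/A600. Induction factor is the ratio to the DMSO control; genotoxic if ≥2 at ≥80% survival.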

Series [11] in a line: Genotoxicity in Salmonella typhimurium TA1535 harboring pSK1002 assessed as bacterial survival at 0.001 to 0.063 mg/ml after 4 hrs in presence of Sprague-Dawley rat liver S9 fraction by SOS/umu assay relative to control. The series is classed as toxicity, organism-based. The settings on record: salmonella enterica subsp. enterica serovar typhimurium; read-out: Survival. In a few lines:
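Log-phase S. typhimurium TA1535/pSK1002 (OD600 0.15–0.4) exposed for 4 h at 37°C with shaking, with 10% rat S9 mix or PBS. Eleven twofold dilutions tested from 1 mg/mL final; DMSO as solvent control. A600 read. Survival expressed as % of negative-control A600.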

Series [12] deals with Plasmodium yoelii. The series is described as follows: Antiplasmodial activity against Plasmodium yoelii 17XNL sporozoites infected in BALB/c mouse assessed as incident of decrease in peripheral blood parasite levels at 100 mg/kg, po measured at day 1 by […] relative to control. The series is classed as functional. Also noted: scale not given: the % may be the effect or the level left. In a few lines: as §2

Series [13] is described as follows: Cytotoxicity against human HepG2 cells assessed as reduction in cell viability after 48 hrs by MTT assay. The series is classed as cell-based. In a few lines:
(§3)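 Cells seeded at 2 × 10^5 per well and allowed 24 h at 37°C, 5% CO2 to form a monolayer. Dilutions added in triplicate and incubated 48 h. MTT (2 mg/mL) then added for 4 h, followed by DMSO for 20 min at room temperature. Absorbance read at 550 nm; DMSO diluent and untreated cells served as negative controls. CC50 derived from the curve.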
(Formazan colour is commonly taken as a measure of viable cells.)

Series [14] in a line: Cytotoxicity against human HepG2 cells expressing CD81 assessed as reduction in cell viability after 48 hrs by MTT assay. The series is classed as cell-based. In a few lines: as §3

Calls of active or inactive are those of the source. The rule behind the calls is not given here.

In the case of `COc1cc(NC(C)CCCNC(=O)c2c(C)[n+]([O-])c3ccccc3[n+]2[O-])c2ncccc2c1` (centres undefined), the figures for the selectivity ratio in series [1] and in series [7] were 7.59 and 0.58, respectively. In addition, the half-inhibitory concentration (IC50) – broadly, the concentration needed to halve the response being measured – in [2] stood at 5.38 µM; in series [5], 67.2 µM. Besides, the Activity entry is on record as “Non-Toxic” in series [3]; “Non-Toxic” in [4]; “Non-Toxic” in [8]; “Non-Toxic” in series [9]; 25% in series [12]. The result in series [6] was Active. In addition, the fold induction at 4 h in series [10] was under 2. In addition, the viability at 4 h in series [11] was over 80%. Also, the cytotoxic concentration (CC50) – broadly, the concentration that lowers cell viability or growth by half – at 48 h in [13] is 39.5 µM; in [14], over 213 µM.

The record behind these values is ChEMBL document CHEMBL4270646, “Novel antimalarial chloroquine- and primaquine-quinoxaline 1,4-di-N-oxide hybrids: Design, synthesis, Plasmodium life cycle stage profile, and preliminary toxicity studies” (Eur J Med Chem, 2018).
